Screening data as filed in PubChem.
This is a sample that favours compounds with a hit; in the whole collection about 1.9% have one here.
Rin1-Abl PPI inh – human Rin1-Abl interaction inhibition | P00519+Q13671 | TR-FRET Rin1/Abl binding, biochemical | inhibition, % at 7.35 µM | 0.4% of 360,000 active; in the data active = inhibition above about 5%, passing the limit was not always enough
Xi reactivation – activators of X-chromosome reactivation in mouse fibroblasts. 0.055% of 360,000 active. XiGFP mouse fibroblasts, % GFP-positive cells imaging, 3 d; cells co-treated with 5-aza-dC sensitizer; scaled so ellipticine positive control = 100%. activation, % at 7.58 µM;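 active = mean normalized replicate activation at least 10% and every replicate at or above 10%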
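System: 68-5-11 XiGFP fibroblast line; Timing: 3 days compound exposure; Compound dosing: one concentration, pinned; Benchmarks: positive control ellipticine, 6 µM final; Buffer or medium: DMEM containing 5-aza-dC.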
ABHD5-PLIN5 inh – ABHD5-PLIN5 protein interaction inhibition; Q00G26+Q8WTS1; Split G. princeps luciferase complementation, luminescence, 4 h; inhibition, % at 4 µM; 0.78% of 360,000 active; AID 602281;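 active = inhibition above the mean inhibition across every tested compound plus 3 SD, cut at about 22% in these data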
Rpn11 block – blocks the human proteasome subunit Rpn11; O00487; human 26S proteasome, Ub4-pepOG fluorescence polarization; 20S core pre-blocked with epoxomicin; inhibition, % at 20 µM; 0.59% of 360,000 active; AID 588493;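 active = inhibition at 20 µM, scaled to each plate's controls, above about 33%, limit read from the data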
NadD inh – NadD (S. aureus) enzyme inhibition; purified NadD enzyme, colorimetric absorbance read-out; inhibition, % at 20 µM; 0.78% of 360,000 active; AID 602399; in the data active = inhibition above about 26%
Rpn11 confirm – confirmation of human proteasome Rpn11 inhibitors; inhibition, % at 20 µM; purified human 26S proteasome, Ub4-pepOG fluorescence polarization; proteasome pretreated with epoxomicin; shares compounds with Rpn11 block; 29% of 1,900 active
MMP-2 inh – MMP-2 (human) inhibition counter-screen; shares compounds with Rpn11 block; recombinant MMP-2, FRET peptide cleavage fluorescence; inhibition, % at 20 µM; 4% of 1,900 active;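 also: human MMP-2 activated beforehand with APMA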
Thrombin inh – blocks bovine thrombin, flagging nonselective RPN11 hits | shares compounds with Rpn11 block | bovine thrombin cleavage of Ub4-pepOG, fluorescence polarization | inhibition, % at 20 µM | 13% of 1,900 active;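 active = mean inhibition at least 40% at 20 µM, or signal 3 deviations below plate average, so some actives read negative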
Target sequence (P00735 whole entry, looked up): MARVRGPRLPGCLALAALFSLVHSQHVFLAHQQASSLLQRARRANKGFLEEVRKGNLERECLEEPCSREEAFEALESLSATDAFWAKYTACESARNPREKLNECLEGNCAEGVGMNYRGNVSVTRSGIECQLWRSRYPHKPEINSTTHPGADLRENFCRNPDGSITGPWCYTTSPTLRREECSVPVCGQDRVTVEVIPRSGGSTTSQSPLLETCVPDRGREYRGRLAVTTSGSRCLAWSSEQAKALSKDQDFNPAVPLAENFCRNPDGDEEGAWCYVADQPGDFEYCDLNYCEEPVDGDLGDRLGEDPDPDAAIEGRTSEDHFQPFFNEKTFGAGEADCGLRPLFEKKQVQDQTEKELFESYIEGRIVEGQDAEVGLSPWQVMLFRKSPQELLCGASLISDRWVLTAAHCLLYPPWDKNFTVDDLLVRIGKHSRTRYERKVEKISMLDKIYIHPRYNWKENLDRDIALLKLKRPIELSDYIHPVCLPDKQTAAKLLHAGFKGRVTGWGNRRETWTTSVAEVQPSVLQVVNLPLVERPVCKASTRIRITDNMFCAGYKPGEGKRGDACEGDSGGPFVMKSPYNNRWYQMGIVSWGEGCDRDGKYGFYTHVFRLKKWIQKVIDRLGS
A number is an active result. Rule as the data show it, unless noted: active = inhibition above about 40%; inactive = the rest.

How did COc1ccc2c3c(n(C)c2c1)[C@@H](CO)N(CC1CCCC1)CC31CCN(C(C)=O)CC1 do in these assays?
Xi reactivation: inactive

How did C[C@@H]1CCCCO[C@H](CN(C)C(=O)Nc2ccccc2)[C@H](C)CN([C@@H](C)CO)C(=O)c2cc(NC(=O)Nc3cccc4ccccc34)ccc2O1 do in these assays?
Xi reactivation: inactive

What do the screens show for `N/C(=N\OC(=O)c1cccc2ccccc12)c1cccc([N+](=O)[O-])c1`?
Rin1-Abl PPI inh: inactive; ABHD5-PLIN5 inh: inactive; Rpn11 block: 81; NadD inh: inactive; Rpn11 confirm: inactive; MMP-2 inh: inactive; Thrombin inh: inactive

Results for COc1ccc(-[n+]2c(C)cc(/C=C3\Sc4ccccc4N3C)cc2C)cc1 ?
Rin1-Abl PPI inh: inactive; Xi reactivation: 179; ABHD5-PLIN5 inh: inactive; Rpn11 block: 83; NadD inh: inactive; Rpn11 confirm: 50; MMP-2 inh: inactive; Thrombin inh: inactive

How did CC1=CC(=C(C#N)C#N)c2ccccc2N1C do in these assays?
Rin1-Abl PPI inh: inactive; Xi reactivation: inactive; ABHD5-PLIN5 inh: inactive; Rpn11 block: 43.0; NadD inh: inactive; Rpn11 confirm: 125.2; MMP-2 inh: inactive; Thrombin inh: 55.7

How did NNC(=O)COc1ccc(F)cc1 do in these assays?
Rin1-Abl PPI inh: inactive; Xi reactivation: inactive; ABHD5-PLIN5 inh: inactive; Rpn11 block: 46; NadD inh: inactive; Rpn11 confirm: inactive; MMP-2 inh: inactive; Thrombin inh: inactive

What do the screens show for `Cc1ccc(CNC(=O)c2nnn(CC(=O)Nc3cc(C)cc(C)c3)c2N)cc1`?
Rin1-Abl PPI inh: inactive; Xi reactivation: inactive; ABHD5-PLIN5 inh: inactive; Rpn11 block: 58; NadD inh: inactive; Rpn11 confirm: 51; MMP-2 inh: inactive; Thrombin inh: inactive

How did C=CCc1cc(/C=C2/NC(=S)NC2=O)cc(OC)c1O do in these assays?
Rin1-Abl PPI inh: inactive; ABHD5-PLIN5 inh: inactive; Rpn11 block: 47; NadD inh: inactive; Rpn11 confirm: inactive; MMP-2 inh: inactive; Thrombin inh: inactive

What do the screens show for `O=C(C[C@H]1CC[C@@H]2[C@H](COC[C@H](O)CN2C(=O)Nc2ccc3c(c2)OCO3)O1)N1CCN(c2ccccc2)CC1`?
Xi reactivation: inactive

How did O=C(Nc1ccc2oc(-c3ccncc3)nc2c1)c1ccc(Br)o1 do in these assays?
Rin1-Abl PPI inh: inactive; Xi reactivation: inactive; ABHD5-PLIN5 inh: inactive; Rpn11 block: 75.7; NadD inh: inactive; Rpn11 confirm: inactive; MMP-2 inh: inactive; Thrombin inh: inactive

How did CCC1=NN2C(=N)/C(=C\c3ccc(OCCOc4ccc(NC(C)=O)cc4)c(OC)c3)C(=O)N=C2S1 do in these assays?
Rin1-Abl PPI inh: inactive; Xi reactivation: inactive; ABHD5-PLIN5 inh: inactive; Rpn11 block: inactive; NadD inh: inactive

What do the screens show for `C[C@@H]1CN([C@@H](C)CO)C(=O)Cc2cc(N(C)C)ccc2O[C@H]1CN(C)C(=O)Nc1ccc2c(c1)OCO2`?
Xi reactivation: inactive

How did Clc1ccc(C2Nc3ccccc3-n3cccc32)cc1 (stereo not drawn) do in these assays?
Rin1-Abl PPI inh: inactive; Xi reactivation: inactive; ABHD5-PLIN5 inh: inactive; Rpn11 block: 54; NadD inh: inactive; Rpn11 confirm: inactive; MMP-2 inh: inactive; Thrombin inh: inactive

What do the screens show for `O=C1N[C@@H](c2ccccc2)COCc2cn(nn2)CC[C@H]1Cc1ccc(-c2ccccc2)cc1`?
Xi reactivation: inactive

How did CCS(=O)(=O)C1=NN2C(=N)/C(=C\c3ccc(SCc4ccco4)o3)C(=O)N=C2S1 do in these assays?
Rin1-Abl PPI inh: inactive; Xi reactivation: inactive; ABHD5-PLIN5 inh: inactive; Rpn11 block: active; NadD inh: inactive; Rpn11 confirm: 122; MMP-2 inh: inactive; Thrombin inh: 49

What do the screens show for `C=CCN1C(=O)/C(=C2/Sc3ccc(OC)cc3N2C)SC1=Nc1cccc(O)c1`?
Rin1-Abl PPI inh: inactive; Xi reactivation: inactive; ABHD5-PLIN5 inh: inactive; Rpn11 block: 67; NadD inh: inactive; Rpn11 confirm: inactive; MMP-2 inh: inactive; Thrombin inh: inactive

How did COc1cccc(C=C2SC(=S)NC2=O)c1 do in these assays?
Rin1-Abl PPI inh: inactive; Xi reactivation: inactive; ABHD5-PLIN5 inh: inactive; Rpn11 block: inactive; NadD inh: inactive

How did COC(=O)C[C@H]1C[C@@H]2c3cc(NC(=O)Nc4ccc(OC)cc4)ccc3O[C@@H]2[C@@H](CO)O1 do in these assays?
Xi reactivation: inactive

What do the screens show for `C[C@@H]1CCCCO[C@@H](CN(C)C(=O)Cc2ccccc2)[C@H](C)CN([C@@H](C)CO)C(=O)c2cc(NC(=O)CCCCCC(=O)Nc3ccccc3N)ccc2O1`?
Xi reactivation: inactive

Results for N=c1c(C(=O)NCc2ccc(F)cc2)cc2c(=O)n3ccccc3nc2n1CC1CCCO1 (stereo not drawn) ?
Rin1-Abl PPI inh: inactive; ABHD5-PLIN5 inh: inactive; Rpn11 block: inactive; NadD inh: inactive

What do the screens show for `C[C@H]1CN([C@@H](C)CO)C(=O)c2cccc(NC(=O)Nc3ccc(F)cc3)c2O[C@H]1CN(C)C(=O)Nc1ccc(C(F)(F)F)cc1`?
Xi reactivation: inactive

What do the screens show for `CCCSc1cc(NCCOC(C)=O)c([N+](=O)[O-])c2nonc12`?
Rin1-Abl PPI inh: inactive; Xi reactivation: inactive; ABHD5-PLIN5 inh: inactive; Rpn11 block: inactive; NadD inh: inactive

What do the screens show for `N#C/C(=C\c1ccc(OC(=O)c2ccc(Cl)s2)cc1)c1nc2ccccc2[nH]1`?
Rin1-Abl PPI inh: inactive; Xi reactivation: inactive; ABHD5-PLIN5 inh: inactive; Rpn11 block: 49; NadD inh: inactive; Rpn11 confirm: inactive; MMP-2 inh: inactive; Thrombin inh: inactive

How did c1ccc(OCCn2c(-c3ccco3)nc3ccccc32)cc1 do in these assays?
Rin1-Abl PPI inh: inactive; ABHD5-PLIN5 inh: inactive; Rpn11 block: 49; NadD inh: inactive; Rpn11 confirm: inactive; MMP-2 inh: inactive; Thrombin inh: inactive

Results for CCCc1c(C)[nH]c2ccc(C(=O)O)cc2c1=S ?
Rin1-Abl PPI inh: inactive; Xi reactivation: inactive; ABHD5-PLIN5 inh: inactive; Rpn11 block: 98; NadD inh: inactive; Rpn11 confirm: 74; MMP-2 inh: inactive; Thrombin inh: inactive

Results for COCC(=O)N1C[C@H](C)[C@@H](OC)CN(C)C(=O)c2cc(NC(=O)Nc3cccc(F)c3)ccc2OC[C@@H]1C ?
Xi reactivation: inactive

Results for CC(=O)c1cccc(NS(=O)(=O)N(C)C)c1 ?
Rin1-Abl PPI inh: inactive; ABHD5-PLIN5 inh: inactive; Rpn11 block: 128; NadD inh: inactive; Rpn11 confirm: inactive; MMP-2 inh: inactive; Thrombin inh: inactive
